A selection: hits, their analogues and other compounds. The true share with any hit is near 2.9%.
GalR3 antagonist = GalR3 antagonists in HEK293 cells, primary screen, cell-based, fluorescence readout. Galanin receptor type 3 (Homo sapiens), O60755. HEK293 GalR3-CNG cAMP membrane potential fluorescence; galR3 body fused to GalR1 C-terminus. inhibition, % at 3 µM. 360,000 compounds, 0.44% hits;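 active = inhibition above the screen-wide average plus 3 SD, cut at about 13% in these data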;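 note: forskolin and galanin both at EC90 stimulate the cells; cAMP rise reported by CNG channel membrane potential dye signal; 0% = forskolin plus galanin with DMSO and 100% = forskolin alone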
Target sequence (O60755 1-299 limits assumed): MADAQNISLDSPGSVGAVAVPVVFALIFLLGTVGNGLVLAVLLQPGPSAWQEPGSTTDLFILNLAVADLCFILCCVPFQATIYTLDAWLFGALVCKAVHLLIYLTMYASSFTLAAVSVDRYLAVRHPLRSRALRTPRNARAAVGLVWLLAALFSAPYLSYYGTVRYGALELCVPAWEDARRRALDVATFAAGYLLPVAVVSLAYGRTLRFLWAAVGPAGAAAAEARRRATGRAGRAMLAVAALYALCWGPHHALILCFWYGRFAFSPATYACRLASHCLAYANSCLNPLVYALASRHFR
MC4R ag barr = MC4R agonists recruiting beta-arrestin, primary screen, cell-based, luminescence, agonist arm of biased-ligand search | U2OS MC4R beta-arrestin complementation; percent of melanotan II response, DMSO zero | activation, % at 8.9 µM | 360,000 compounds, 0.98% hits;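 active = activation above a per-plate cutoff, the mean activation of sample wells on that plate plus 3 SD, cut at about 8% in these data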
Target sequence (P32245 whole entry, looked up): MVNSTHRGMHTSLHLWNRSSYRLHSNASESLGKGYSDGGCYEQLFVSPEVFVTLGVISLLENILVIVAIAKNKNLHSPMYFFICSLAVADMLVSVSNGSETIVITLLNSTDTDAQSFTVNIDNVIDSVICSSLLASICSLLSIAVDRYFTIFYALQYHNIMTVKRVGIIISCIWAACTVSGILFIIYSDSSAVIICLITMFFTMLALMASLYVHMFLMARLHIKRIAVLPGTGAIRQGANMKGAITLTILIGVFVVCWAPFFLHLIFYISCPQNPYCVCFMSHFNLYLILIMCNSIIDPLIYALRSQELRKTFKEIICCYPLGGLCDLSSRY
TAG inh = inhibitors of triacylglycerol accumulation, primary screen, cell-based, uHTS, fluorescence, H9c2; H9c2 cells, Nile Red lipid (TAG) fluorescence; cells loaded with 200 µM oleic acid; inhibition, % at 12.5 µM; 230,000 compounds, 0.66% hits;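 active = pattern-corrected inhibition of lipid staining of at least 50% with the nuclear-stain viability signal not falling by more than 50%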;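 note: 0% = DMSO wells and 100% = triacsin C control wells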
Efflux pump inh = inhibitors of Candida efflux pumps in yeast, primary screen, S. cerevisiae, Nile Red, multiplex; inhibition, % at 10 µM; 330,000 compounds, 0.44% hits; S. cerevisiae Candida pump triplex;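 active = plate passing quality check with inhibition over a set limit, or well fluorescence over plate mean plus 4 SD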;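 note: Nile Red retained in pooled yeast measured as flow cytometry median fluorescence; 0% = buffer negative control and 100% = Enniatin B positive control; higher means more Nile Red kept so more efflux inhibition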
MC4R antagonist = MC4R antagonists of cAMP signaling, primary screen, cell-based, TR-FRET, antagonist arm of biased-ligand search; 360,000 compounds, 0.48% hits; Melanocortin receptor 4 (Homo sapiens), P32245; inhibition, % at 6.5 µM; MC4R-expressing cells, MTII-stimulated cAMP, LANCE TR-FRET; AID 540295, 2011;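 active = inhibition above its plate's cutoff, the mean of tested wells on that plate plus 3 SD, cut at about 29% in these data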;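 note: 0% = Melanotan II alone and 100% = Melanotan II plus saturating MCL0020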
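System: U2OS cells stably expressing human melanocortin 4 receptor (MC4R). Reagent: Melanotan II challenge after compound preincubation. Doses: 6.5 µM. Times: 30-min compound, 1-h challenge, 1-h detection, room temperature. Measured by: TR-FRET with Eu-cAMP and labeled anti-cAMP, 671 nm. Replicates: singlicate.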
Calb FLC = C. albicans growth inhibition with fluconazole, primary screen, CaCi-2 strain, Alamar Blue fluorescence; C. albicans CaCi-2 + fluconazole, 48 h; growth inhibition, % (no concentration beside the values); 300,000 compounds, 0.57% hits; AID 1979, 2009;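 active = growth inhibition above about 58% in most replicates, limit read from the data, passing the limit was not always enough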;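 note: all wells also contain fluconazole at 8 µg/ml as a sub-toxic cotreatment; 0% = median of DMSO wells and 100% = median of geldanamycin control wells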
* hit, by the source's call; ? = inconclusive; . = no result shown.

SMILES	GalR3 antagonist	MC4R ag barr	TAG inh	Efflux pump inh	MC4R antagonist	Calb FLC
CC(=O)c1ccc(-n2cc(-c3ccc(C(C)(C)C)cc3)[n+]3c2SCCC3)cc1	1.5	0.9	-16.2	0.1	14.7	100.8*
CN(C)CC1C2CCC(C2)C1O (configuration not stated)	-5.0	-0.6	-5.2	.	-5.7	.
O=C(NCC(c1ccco1)N1CCc2ccccc21)C(=O)Nc1ccccc1F (configuration not stated)	-5.0	-2.0	2.8	0.0	1.5	-5.3
Cc1cccc(CNc2ccc(S(=O)(=O)N3CCCCC3)cc2)c1	-4.1	-0.1	-50.3	-0.2	8.4	.
Cc1ccc(/C=c2\sc3nc(-c4ccco4)nn3c2=O)o1	.	4.2	-0.9	0.1	15.8	-4.5
COC(=O)[C@@H]1CCCN1Cc1nc(Cc2ccc(OC)c(OC)c2)no1	9.9	-0.8	3.0	0.0	5.9	10.4
CCOC(=O)[C@]12CCCC=C1N(Cc1ccco1)C(=O)[C@H](CC(=O)N1CCCCC1)C2	-5.3	.	.	.	.	.
COc1ccc(C=NNC(=S)Nc2ccc(F)cc2)cc1OC	2.2	0.7	-10.4	.	-0.8	.
COc1cc(-c2nc3ccccc3nc2-c2ccc(O)c(OC)c2)ccc1O	-3.9	-1.8	.	-0.1	1.0	3.7
Cc1nnc(NC(=O)CCS(=O)(=O)c2ccccc2)s1	-9.4	4.0	.	-0.1	20.4	-8.1
Nc1ncnc(Sc2ncccn2)c1[N+](=O)[O-]	-2.7	-2.7	26.0	.	15.9	84.8*
CCOC(=O)c1nnc(-c2ccccc2)nc1Sc1ccccc1Cl	1.5	-3.8	-0.9	-0.1	2.0	21.7
COc1ccc(-c2nc(NC(=O)c3ccc(OCC(=O)Nc4ccc(F)cc4)c(OC)c3)sc2C)cc1	-2.4	44.6*	.	-1.4	4.1	-0.1
O=C(N/N=C/c1cc(Cl)cc([N+](=O)[O-])c1O)c1ccccc1NS(=O)(=O)c1cccs1	1.9	-3.6	-7.1	-0.1	11.2	24.8
Cc1c(C#N)c(NC(=O)CCl)n(Cc2ccccc2)c1C	-0.8	-3.1	42.1	0.0	9.9	96.8*
O=c1c2c(n3nnnc3n1-c1ccccc1)-c1ccccc1CC21CCCC1	14.5*	2.1	-3.8	0.0	16.4	-10.3
CCOC(=O)N=Nc1c(O)n(C)c2ccccc12	-0.1	-1.6	.	0.1	4.0	-12.1
Cc1cc(C(=O)NNC(=O)CCCOc2ccccc2)c(C)o1	-0.1	-1.2	3.8	-0.1	11.3	-5.7
O=C(CNS(=O)(=O)c1cccc(Cl)c1)Nc1ccc(-c2nc3ccccc3s2)cc1	-1.4	4.9	.	0.7	6.7	6.5
NC(=O)c1c(NC(=O)c2ccccc2F)sc2c1CCCC2	-12.5	1.6	8.2	0.5	5.1	81.7*
CCOC(=O)C1=C[C@@H](CC)N(S(=O)(=O)c2ccc(C)cc2)[C@H]1c1cccs1	-1.6	.	.	.	.	.
Clc1ccc(CSc2nnc(Cn3cnc4ccccc43)o2)cc1	33.0*	0.4	-12.1	0.1	-4.2	7.5
N#CC1=C(N)SC(N)=C(C#N)C1c1cccc(O)c1	60.5*	-1.0	.	-0.1	5.3	-13.9
COc1ccc(-c2nn(-c3ccccc3)cc2C=O)cc1[N+](=O)[O-]	-10.1	9.5*	.	-0.1	-4.3	13.5
CC(=O)NC(c1cccs1)c1cc([N+](=O)[O-])c2cccnc2c1O (configuration not stated)	-5.0	-3.6	13.5	-0.2	2.8	81.3*
SMILES	GalR3 antagonist	MC4R ag barr	TAG inh	Efflux pump inh	MC4R antagonist	Calb FLC
CC(=O)Nc1ccc(Sc2ccc([N+](=O)[O-])o2)cc1	1.3	-2.0	62.5*	.	26.1	.
O=C(Oc1ccc(Cl)c2cccnc12)c1cccc([N+](=O)[O-])c1	-4.4	-2.3	-0.6	-0.1	23.0	85.0*
CC1CCN(c2ccc(/C=C(\C#N)c3nn(-c4ccccc4)c(N)c3C#N)cc2[N+](=O)[O-])CC1	-1.7	-0.6	.	-0.1	4.0	?
Cc1cc(OCCn2cc(/C(N)=N/O)c3ccccc32)ccc1Cl	-0.1	8.8*	.	-0.2	-4.0	14.1
COc1ccc(C(=O)N/N=C/c2cc(Br)ccc2O)cc1OC	-8.5	0.5	56.3*	-0.1	6.5	2.0
Nc1ncnc(N)c1NC(=O)c1cc(Cl)c(OCc2ccccc2)c(Cl)c1	-4.7	-0.8	-17.9	.	-3.1	.
Clc1ccc(CONc2ncnc3nonc23)c(Cl)c1	-5.9	1.0	5.2	0.0	10.0	76.0*
CC1(C(=O)NCc2ccccc2)CSCC(=O)N1CCOc1ccccc1 (configuration not stated)	-4.5	.	.	.	.	.
N#Cc1ccc(C23CC4(C2)[C@H](CN(P(=O)(c2ccccc2)c2ccccc2)[C@@H]4c2ccccc2)C3c2ccc(Cl)nc2)cc1 (some centres not stated)	.	-0.9	51.5*	0.1	6.4	10.7
COc1ccccc1CNC(=O)/C=C/c1ccc(Br)o1	3.9	-2.0	51.3*	0.2	3.6	17.5
CS(=O)(=O)c1cccc(OCCCN2CCC(C(O)(c3ccccc3)c3ccccc3)CC2)c1	-9.8	.	.	.	.	.
COc1cccc(-c2nc(NC(C)C)c3ccccc3n2)c1O	-5.8	-1.7	.	-0.2	1.5	85.5*
COCCNC(=O)c1cc2c(c(-c3cccc(C#Cc4ccc(OC)c(OC)c4)c3)n1)[C@H](CCO)N(S(=O)C(C)(C)C)C2 (some centres not stated)	5.7	.	.	.	.	.
CSC(=S)NCc1cccnc1	-3.0	2.2	.	-0.1	-0.7	87.7*
O=C(N[C@H](Cc1ccccc1)C(=O)N(CCC1=CCCCC1)CC1CC1)[C@H]1O[C@@H](n2ccc(=O)[nH]c2=O)[C@H](O)[C@@H]1O	-6.5	.	.	.	.	.
CC(O)(CS(=O)(=O)Cc1ccc(Cl)cc1)C(=O)Nc1cccc(C(F)(F)F)c1 (configuration not stated)	.	11.4*	.	0.0	11.5	8.5
COc1ccc(/C=C/C(=O)c2cc(Br)ccc2OC(=O)c2ccco2)cc1OC	-4.4	-3.2	.	0.0	11.8	?
O=C(CC(=O)c1ccccc1)Nc1cccc([N+](=O)[O-])c1	-2.4	-1.6	-5.8	.	11.2	.

Screening data (PubChem)
